The source made the active and inactive calls. No cut-off for these calls is given here.
Tests used:
L1210 = assay: In vitro concentration required to inhibit 50% growth of murine L1210 leukemia cells; format: functional; settings: Mus musculus, read-out: ID50 (the source's name)
Summary of the method: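 Mouse L1210 leukemia cells in RPMI 1634 with 5% fetal calf serum, 0.075% sodium bicarbonate, penicillin 0.1 mg/mL and streptomycin 50 μg/mL. Drug aliquots added to tubes, then cells at approximately 5 × 10³ cells/mL. Incubation 37 °C for 3 days; cell number by Coulter counter. ID₅₀ = nM concentration giving 50% growth inhibition.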

P388 [1] = assay: In vivo % increase in life span of treated animals (OD) over that of control mice bearing tumor, determined against P388 leukemia cells; format: functional, Mus musculus
Summary of the method: (§1)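 Male BDF1 mice inoculated ip with 10⁶ P388 cells (tumor passaged in DBA/2 females) on day 0. Drug ip on days 1, 5, 9 in 2% DMA, 10% Emulphor 620-P, water. Six mice per group. %ILS = (median death day treated / median death day untreated control − 1) × 100, at optimum dose. 30-day survivors counted as cured.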

P388 [2] = assay: In vivo optimum dose given on days 1, 5, and 9 to mice implanted intraperitoneally with P388 leukemia cells; format: functional, Mus musculus
Summary of the method: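 P388 cells (10⁶/mouse) implanted ip into male BDF1 mice on day 0. Dosing ip on days 1, 5 and 9 in 2% DMA/10% Emulphor 620-P/water vehicle. Six mice per group. Optimum dose given in mg/kg per day, judged by increase in median life span.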

[3] = Lipophilic/hydrophilic partitioning (RP-TLC); format: ADME; settings: 2:1 DMF-saline
Summary of the method: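 Reverse-phase TLC developed in 2:1 DMF–saline (0.9% NaCl). Plates scanned at 350 nm. R_f values averaged from two to four determinations.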

[4] = Pseudo-first order rate constant at pH 3 followed spectrophotometrically; format: ADME
Summary of the method: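 Acid-catalyzed cyclopropyl ring opening in methanolic buffer at pH 3, tracked by loss of the 344–370 nm absorption band. Residual long-wavelength absorbance at 2 weeks subtracted. Rate from ln(A/A₀) vs time, linear for at least 2 half-lives. Drug 20–120 µM.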

Nucleic Acid = assay: Induced circular dichroism (ICD), expressed as molar ellipticity, in the presence of calf-thymus DNA; format: functional; settings: Bos taurus
Summary of the method: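 Drug stock (1–4 mg/mL in DMA, DMF or DMSO) injected into calf-thymus DNA (11 × 10⁻⁵ M) in 0.01 M phosphate buffer pH 7.2. Final drug 0.85 × 10⁻⁵ M, base-to-drug ratio 13. Stood 24 h at room temperature before CD spectrum. Value is molar ellipticity at long-wavelength maximum, ca. 350 nm.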

Mus musculus [5] = assay: In vivo optimum dose (OD), given on days 1, 5, and 9 to mice bearing P388 leukemia; format: functional
Summary of the method: (§2)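 P388 leukemia kept by serial passage in female DBA/2 mice. Male BDF1 mice were given 10^6 cells ip on day 0. Drug was given ip on days 1, 5 and 9 in 2% DMA/10% Emulphor 620-P/water, with six mice per group. Optimum dose was in mg/kg per day. %ILS came from the median day of death versus untreated tumor-bearing controls. Mice alive at 30 days were counted as cured.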

Mus musculus [6] = assay: In vivo % increase in life span of treated animals (OD) over that of control mice bearing P388 leukemia; format: functional; summary of the method: as §1
P388 [7] = assay: In vivo % increase in life span of treated animals (OD) over that of control mice bearing tumor, determined against P388 leukemia cells; NA=no activity(<20% ILS); format: functional, organism-based; settings: Mus musculus; summary of the method: as §2

SMILES | IC50 (L1210) | ILS (P388 [1]) | OD (P388 [2]) | Rf [3] | k [4] | ICD (Nucleic Acid) | OD (Mus musculus [5]) | ILS (Mus musculus [6]) | ILS (P388 [7])
CCCCCC(=O)Nc1ccc2nc(C(=O)N3CC4CC45C3=CC(=O)c3[nH]cc(C)c35)ccc2c1 (stereo not given) | 100 nM | 127% | 21 mg/kg/day | 0.15 |  |  |  |  | 
Cc1c[nH]c2c1C13CC1CN(C(=O)c1ccc4ccccc4n1)C3=CC2=O (stereo not given) | 10 nM | 142% | 6 mg/kg/day | 0.5 | 1.2e-05 | 0.001 |  |  | 
CCCCCC(=O)N1CC2CC23C1=CC(=O)c1[nH]cc(C)c13 (stereo not given) | 3 nM | 100% | 2 mg/kg/day | 0.35 | 8e-06 | 0 |  |  | 
Cc1c[nH]c2c1C13CC1CN(C(=O)c1cc4ccccc4n1C)C3=CC2=O (stereo not given) | 10 nM |  |  |  | 1e-05 | 0.003 | 8 mg/kg/day | 44% | 
CC(=O)N1CC2CC23C1=CC(=O)c1[nH]cc(C)c13 (stereo not given) | 20 nM | 45% | 3 mg/kg/day | 0.9 |  | 0 |  |  | 
Cc1c[nH]c2c1C13CC1CN(S(=O)(=O)c1ccccc1)C3=CC2=O (stereo not given) | 900 nM |  |  | 0.58 |  |  |  |  | 
Cc1c[nH]c2c1C13CC1CN(C(=O)c1cc4cc(NC(=O)c5cc6cc(NC(=O)c7ccccc7)ccc6[nH]5)ccc4[nH]1)C3=CC2=O (stereo not given) | 0.01 nM | 77% | 0.1 mg/kg/day | 0.3 |  | 0.033 |  |  | 
CC1=C(C(=O)N2CC3CC34C2=CC(=O)c2[nH]cc(C)c24)Cc2ccccc21 (stereo not given) | 30 nM |  | 17 mg/kg/day | 0.39 |  | 0.004 |  |  | inactive
Cc1c[nH]c2c1C13CC1CN(C(=O)c1cc4ccccc4s1)C3=CC2=O (stereo not given) | 0.3 nM | 100% | 0.8 mg/kg/day | 0.41 | 1.1e-05 | 0.007 |  |  | 
Cc1c[nH]c2c1C13CC1CN(C(=O)c1ccccc1)C3=CC2=O (stereo not given) | 3 nM | 71% | 12 mg/kg/day | 0.63 | 9e-06 | < 0.001 |  |  | 
COc1c(O)ccc2cc(C(=O)N3CC4CC45C3=CC(=O)c3[nH]cc(C)c35)[nH]c12 (stereo not given) | 0.1 nM | 55% | 0.05 mg/kg/day | 0.63 | 1e-05 | 0.037 |  |  | 
Cc1c[nH]c2c1C13CC1CN(C(=O)c1ccccn1)C3=CC2=O (stereo not given) | 10 nM | 69% | 15 mg/kg/day | 0.76 | 1.2e-05 | 0 |  |  | 
Cc1c[nH]c2c1C13CC1CN(C(=O)c1cc4ccccc4o1)C3=CC2=O (stereo not given) | 0.04 nM |  |  |  | 1.1e-05 | 0.006 | 0.25 mg/kg/day | 110% | 
Cc1c[nH]c2c1C13CC1CN(C(=O)c1ccc4ccccc4c1)C3=CC2=O (stereo not given) | 7 nM | 73% | 6 mg/kg/day | 0.46 |  | 0 |  |  | 
Cc1c[nH]c2c1C13CC1CN(C(=O)c1cc4cc(NC(=O)c5cc6ccccc6[nH]5)ccc4[nH]1)C3=CC2=O (stereo not given) | 0.01 nM | 159% | 0.05 mg/kg/day | 0.3 |  | 0.07 |  |  | 
Cc1c[nH]c2c1C13CC1CN(C(=O)OC(C)(C)C)C3=CC2=O (stereo not given) | 300 nM |  |  | 0.35 | 5e-06 | 0 |  |  | 
Cc1c[nH]c2c1C13CC1CN(C(=O)c1ccc(NC(=O)c4ccccc4)cc1)C3=CC2=O (stereo not given) | 0.5 nM | 83% | 0.5 mg/kg/day | 0.42 |  | 0.011 |  |  | 
COc1c(O)c2c(c3cc(C(=O)N4CCc5c4c(O)c(OC)c4[nH]c(C(=O)N6C[C@H]7C[C@@]78C6=CC(=O)c6[nH]cc(C)c68)cc54)[nH]c13)CCN2C(N)=O [(+)-CC-1065] | 0.07 nM | 62% | 0.1 mg/kg/day | 0.39 |  | 0.28 |  |  | 
Cc1c[nH]c2c1C13CC1CN(C(=O)c1cc4cc(NC(=O)c5ccccc5)ccc4[nH]1)C3=CC2=O (stereo not given) | 0.07 nM | 82% | 0.05 mg/kg/day | 0.43 |  | 0.036 |  |  | 
Cc1c[nH]c2c1C13CC1CN(C(=O)c1cc4cc(NC(=O)c5cc6cc(NC(N)=O)ccc6[nH]5)ccc4[nH]1)C3=CC2=O (stereo not given) | 0.3 nM | 121% | 0.1 mg/kg/day |  |  | 0.075 |  |  | 
Cc1c[nH]c2c1C13CC1CN(C(=O)c1ccc[nH]1)C3=CC2=O (stereo not given) | 2 nM | 71% | 1 mg/kg/day | 0.7 |  | 0.01 |  |  | 
CCCCCCCCCC(=O)N1CC2CC23C1=CC(=O)c1[nH]cc(C)c13 (stereo not given) | 100 nM |  | 40 mg/kg/day | 0.07 |  | 0 |  |  | inactive
Cc1c[nH]c2c1C13CC1CN(C(=O)c1cc4ccccc4[nH]1)C3=CC2=O (stereo not given) | 0.2 nM | 90% | 0.4 mg/kg/day | 0.45 | 1e-05 | 0.036 |  |  | 
Cc1c[nH]c2c1C13CC1CN(C(=O)c1cc4cc(NC(=O)c5cc6ccccc6o5)ccc4[nH]1)C3=CC2=O (stereo not given) | 0.02 nM | 170% | 0.05 mg/kg/day | 0.3 | 1e-05 | 0.05 |  |  | 
COc1ccc2[nH]c(C(=O)N3CC4CC45C3=CC(=O)c3[nH]cc(C)c35)cc2c1 (stereo not given) | 0.01 nM | 95% | 0.05 mg/kg/day | 0.47 | 1e-05 | 0.022 |  |  | 
Cc1c[nH]c2c1C13CC1CN(S(C)(=O)=O)C3=CC2=O (stereo not given) | 100 nM | 60% | 25 mg/kg/day | 0.82 | 3e-06 | 0 |  |  | 
Cc1c[nH]c2c1C13CC1CN(C(=O)c1cc4cc(NC(N)=O)ccc4[nH]1)C3=CC2=O (stereo not given) | 0.6 nM | 65% | 0.06 mg/kg/day | 0.89 | 1e-05 | 0.047 |  |  | 
